Source: paper PMC3310921 (Bioorganic & medicinal chemistry, 2010)
“And” between values parts separate entries of the source, which are not always exact repeats. Equal entries are not always repeated. “Also recorded” adds a separate entry of the source. Where two headings read alike, the source gives them in different places.

What was measured:
[1] = Cytotoxicity, average of the three normal cells; assay type: cell-based; details: human, HGF, HPC and HPLF normal cells (average of the three)
In short: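 Human HGF gingival fibroblasts, HPC pulp cells and HPLF periodontal ligament fibroblasts were exposed to graded concentrations for 24 h, up to a maximum of 400 μM. CC50 is the concentration cutting viable cell number by 50%. It was read from dose–response curves from duplicate determinations, then averaged over the three normal cell types.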

[2] = tested on: mice; test: Murine toxicity study; assay type: in vivo; details: for Neurotoxicity in mice (in words): 30, 100 and 300 mg/kg intraperitoneally, examined after 0.5 and 4 h
[3] = tested on: HL-60 cells; test: Internucleosomal DNA fragmentation in HL-60 cells; assay type: cell-based, human; details: 6 h incubation
[4] = tested on: HSC-2 cells; test: Internucleosomal DNA fragmentation in HSC-2 cells; assay type: cell-based, human; details: 6 h incubation
In short: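 After 6 h exposure of HSC-2 cells (HL-60 in parallel), cellular DNA was examined for internucleosomal laddering against a DNA molecular-weight marker.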

[5] = tested on: caspase-3 in HL-60 cells; test: Caspase-3 activation in HL-60 cells; assay type: cell-based, human; details: 5 h incubation
[6] = tested on: caspase-3 in HSC-2 cells; test: Caspase-3 activation in HSC-2 cells; assay type: cell-based, human; details: 5 h incubation
In short: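 HSC-2 cells, with HL-60 run in parallel, were exposed to the test compound for 5 h, then assayed for caspase-3 activation. The reference was UV irradiation at 6 J/m²/min for 1 min, followed by 3 h incubation. Values are from n = 3.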

[7] = tested on: mice; details: recorded previously ref 25, cited from earlier work; for Neurotoxicity in mice (in words): 30, 100 and 300 mg/kg intraperitoneally, 0.5 and 4 h
[8] = tested on: HGF gingival fibroblasts; details: read-out: CC50 HGF; human normal cells; reported previously ref 26; cited from earlier work
[9] = tested on: HPC pulp cells; details: read-out: CC50 HPC; human normal cells; reported previously ref 26; cited from earlier work
[10] = tested on: HPLF periodontal ligament fibroblasts; details: read-out: CC50 HPLF; human normal cells; reported previously ref 26; cited from earlier work
[11] = tested on: HSC-2 squamous cell carcinoma cells; details: read-out: CC50 HSC-2, human malignant cells, cited from earlier work
[12] = tested on: HL-60 promyelocytic leukemia cells; details: read-out: CC50 HL-60, human malignant cells, cited from earlier work
[13] = tested on: HSC-4 squamous cell carcinoma cells; details: read-out: CC50 HSC-4; human malignant cells; reported previously ref 27; cited from earlier work
[14] = tested on: mice; details: cited from earlier work
[15] = 100 mg/kg intraperitoneally, 0.5 h
[16] = 300 mg/kg intraperitoneally, 0.5 h

O=C1/C(=C/c2ccccc2)CCC/C1=C\c1ccccc1[N+](=O)[O-] [Compound 1a]
CC50 at 24 h [1]: 45 µM | Neurotoxicity in mice (in words) [2]: did not display any neurotoxic symptoms

O=C1/C(=C/c2ccc(F)cc2)CCC/C1=C\c1ccccc1[N+](=O)[O-] [Compound 1b]
CC50 at 24 h [1]: 53 µM

O=C1/C(=C/c2ccc(Cl)cc2)CCC/C1=C\c1ccccc1[N+](=O)[O-] [Compound 1c]
Induction of internucleosomal DNA fragmentation [3]: induced the internucleosomal DNA fragmentation | Induction of internucleosomal DNA fragmentation [4]: no evidence | Activation of caspase-3 [5]: concentration-dependent activation of caspase-3 | Activation of caspase-3 [6]: no evidence | Number of animals demonstrating neurological deficit/number of treated mice ([2]; 300 mg/kg intraperitoneally, 4 h): half or more

COc1ccc(/C=C2\CCC/C(=C\c3ccccc3[N+](=O)[O-])C2=O)cc1 [Compound 1f]
CC50 at 24 h [1]: > 395 µM

COc1cc(/C=C2\CCC/C(=C\c3ccccc3[N+](=O)[O-])C2=O)cc(OC)c1OC [Compound 1g]
CC50 at 24 h [1]: 53 µM

O=C1/C(=C/c2ccccc2)CCC/C1=C\c1cccc([N+](=O)[O-])c1 [Compound 2a]
CC50 at 24 h [1]: 19 µM | Number of animals demonstrating neurological deficit/number of treated mice [2, 15]: 2/8 | Number of animals demonstrating neurological deficit/number of treated mice [2, 16]: half or more and 2/4 | Neurotoxicity in mice (in words) [2]: Marginal neurotoxicity

O=C1/C(=C/c2ccc(F)cc2)CCC/C1=C\c1cccc([N+](=O)[O-])c1 [Compound 2b]
CC50 at 24 h [1]: 39 µM | Number of animals demonstrating neurological deficit/number of treated mice [2, 15]: 1/8

O=C1/C(=C/c2ccc(Cl)cc2)CCC/C1=C\c1cccc([N+](=O)[O-])c1 [Compound 2c]
CC50 at 24 h [1]: 32 µM

CN(C)c1ccc(/C=C2\CCC/C(=C\c3cccc([N+](=O)[O-])c3)C2=O)cc1 [Compound 2d]
Number of animals demonstrating neurological deficit/number of treated mice [2, 15]: 1/8 | Number of animals demonstrating neurological deficit/number of treated mice [2, 16]: 1/4

Cc1ccc(/C=C2\CCC/C(=C\c3cccc([N+](=O)[O-])c3)C2=O)cc1 [Compound 2e]
CC50 at 24 h [1]: > 331 µM | Neurotoxicity in mice (in words) [2]: did not display any neurotoxic symptoms

COc1ccc(/C=C2\CCC/C(=C\c3cccc([N+](=O)[O-])c3)C2=O)cc1 [Compound 2f]
CC50 at 24 h [1]: > 262 µM | Number of animals demonstrating neurological deficit/number of treated mice ([2]; 30 mg/kg intraperitoneally, 0.5 h): 1/4 | Neurotoxicity in mice (in words) [2]: Marginal neurotoxicity

COc1cc(/C=C2\CCC/C(=C\c3cccc([N+](=O)[O-])c3)C2=O)cc(OC)c1OC [Compound 2g]
CC50 at 24 h [1]: > 379 µM

O=C1/C(=C/c2ccccc2)CCC/C1=C\c1ccc([N+](=O)[O-])cc1 [Compound 3a]
CC50 at 24 h [1]: 259 µM | Neurotoxicity in mice (in words) [2]: did not display any neurotoxic symptoms

O=C1/C(=C/c2ccc(F)cc2)CCC/C1=C\c1ccc([N+](=O)[O-])cc1 [Compound 3b]
CC50 at 24 h [1]: > 375 µM | Number of animals demonstrating neurological deficit/number of treated mice [2, 15]: 1/8 | Neurotoxicity in mice (in words) [2]: Marginal neurotoxicity

O=C1/C(=C/c2ccc(Cl)cc2)CCC/C1=C\c1ccc([N+](=O)[O-])cc1 [Compound 3c]
Neurotoxicity in mice (in words) [7]: did not display any neurotoxic symptoms; also recorded: no neurotoxicity

CN(C)c1ccc(/C=C2\CCC/C(=C\c3ccc([N+](=O)[O-])cc3)C2=O)cc1 [Compound 3d]
Number of animals demonstrating neurological deficit/number of treated mice [2, 15]: 2/8

Cc1ccc(/C=C2\CCC/C(=C\c3ccc([N+](=O)[O-])cc3)C2=O)cc1 [Compound 3e]
CC50 at 24 h [1]: > 280 µM | Number of animals demonstrating neurological deficit/number of treated mice [2, 16]: half or more and 3/4

COc1ccc(/C=C2\CCC/C(=C\c3ccc([N+](=O)[O-])cc3)C2=O)cc1 [Compound 3f]
CC50 [8]: > 400 µM | CC50 [9]: > 400 µM | CC50 [10]: > 400 µM | CC50 ([11]; reported previously ref 26): > 400 µM | CC50 ([12]; reported previously ref 26): > 400 µM

COc1cc(/C=C2\CCC/C(=C\c3ccc([N+](=O)[O-])cc3)C2=O)cc(OC)c1OC [Compound 3g]
Number of animals demonstrating neurological deficit/number of treated mice [7, 15]: 2/8 | Neurotoxicity in mice (in words) [7]: Marginal neurotoxicity

O=C1CCCC/C1=C\c1ccccc1[N+](=O)[O-] [Compound 4a]
CC50 at 24 h [1]: 146 µM | Number of animals demonstrating neurological deficit/number of treated mice [2, 16]: 1/4 | Neurotoxicity in mice (in words) [2]: Marginal neurotoxicity

O=C1CCCC/C1=C\c1cccc([N+](=O)[O-])c1 [Compound 4b]
CC50 at 24 h [1]: 60 µM | Number of animals demonstrating neurological deficit/number of treated mice [2, 16]: 1/4

COc1ccc(/C=C2\CCC/C(=C\c3ccc([N+](=O)[O-])cc3)C2=O)c(OC)c1OC [Compound 5a, 6-(4-Nitrobenzylidene)-2-(2,3,4-trimethoxybenzylidene) cyclohexanone]
Neurotoxicity in mice (in words) [2]: did not display any neurotoxic symptoms

COc1cc(OC)c(OC)cc1/C=C1\CCC/C(=C\c2ccc([N+](=O)[O-])cc2)C1=O [Compound 5b, 6-(4-Nitrobenzylidene)-2-(2,4,5-trimethoxybenzylidene) cyclohexanone]
Number of animals demonstrating neurological deficit/number of treated mice [2, 15]: 1/8 | Number of animals demonstrating neurological deficit/number of treated mice [2, 16]: 1/4 | Neurotoxicity in mice (in words) [2]: Marginal neurotoxicity

N[C@@H](Cc1ccc(N(CCCl)CCCl)cc1)C(=O)O [Melphalan, reference compound]
CC50 ([11]; reported previously ref 27): 35 µM | CC50 [13]: 81 µM | CC50 ([12]; reported previously ref 27): 6 µM | LD50 [14]: 4.0 mg/kg
